Columns and labels:
Format in all cases: functional
ACHN = test: Cytotoxicity against human ACHN cells assessed as cell growth at 10 uM after 48 hrs by sulforhodamine B assay; details: read-out: Activity
In short: (§1)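 NCI-60 five-dose screen. Cells were grown in RPMI 1640 with 5% FBS and 2 mM L-glutamine and preincubated 24 h. Compound (DMSO stock) was tested at 0.01, 0.1, 1, 10 and 100 µM for 48 h at 37 °C. Cells were fixed in situ with cold TCA (final 10%) and stained with 0.4% SRB. A515 was read, and percent growth was calculated against time-zero and control plates.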

SF-295 = test: Cytotoxicity against human SF295 cells assessed as cell growth at 100 uM after 48 hrs by sulforhodamine B assay; details: SF-295, 48 h, read-out: Activity
OVCAR-5 = test: Cytotoxicity against human OVCAR5 cells assessed as cell growth at 10 uM after 48 hrs by sulforhodamine B assay; details: OVCAR-5, 48 h, read-out: Activity
RXF 393 = test: Cytotoxicity against human RXF393 cells assessed as cell growth at 100 uM after 48 hrs by sulforhodamine B assay; details: RXF 393, 48 h, read-out: Activity
EKVX = test: Cytotoxicity against human EKVX cells assessed as cell growth at 10 '-5 M after 48 hrs by sulforhodamine B assay; details: read-out: Activity
In short: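 Primary one-dose screen across the NCI 60-line panel at 10 µM. Cells were grown in RPMI 1640 with 5% FBS and 2 mM L-glutamine and held 24 h before drug. Drug was diluted from a DMSO concentrate. Exposure was 48 h at 37 °C, 5% CO2. Cells were fixed with TCA and stained with SRB, with absorbance read at 515 nm. Percent growth was calculated against time-zero and untreated control.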

OVCAR-8 = test: Cytotoxicity against human OVCAR8 cells assessed as cell growth at 100 uM after 48 hrs by sulforhodamine B assay; details: OVCAR-8, 48 h, read-out: Activity
COLO 205 [1] = test: Cytotoxicity against human COLO205 cells assessed as cell growth at 1 uM after 48 hrs by sulforhodamine B assay; details: COLO 205, 48 h, read-out: Activity; in short: as §1
M14 [2] = test: Cytotoxicity against human M14 cells assessed as cell growth at 10 '-5 M after 48 hrs by sulforhodamine B assay; details: M14, 48 h, read-out: Activity
CAKI-1 = test: Cytotoxicity against human Caki1 cells assessed as cell growth at 0.01 uM after 48 hrs by sulforhodamine B assay; details: CAKI-1, 48 h, read-out: Activity; in short: as §1
Malme-3M [3] = test: Growth inhibition of human MALME-3M cells after 48 hrs by sulforhodamine B assay; details: for CC50: read-out: LC50 (the source's name)
In short: (§2)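 Adherent NCI-60 lines were grown in RPMI 1640 with 5% FBS and 2 mM L-glutamine, plated at 5000–40,000 cells/well and preincubated 24 h. They were then exposed to five concentrations (0.01–100 µM, from a DMSO stock) for 48 h at 37 °C, 5% CO2. Cells were fixed with cold TCA (10% final, 60 min, 4 °C) and stained with 0.4% SRB. Dye was solubilized in 10 mM Tris base and A515 read. GI50 was derived from time-zero, control and treated absorbances.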

HCC 2998 [4] = test: Growth inhibition of human HCC2998 cells after 48 hrs by sulforhodamine B assay; details: HCC 2998, 48 h; for CC50: read-out: LC50 (the source's name); in short: as §2
M14 [5] = test: Growth inhibition of human M14 cells after 48 hrs by sulforhodamine B assay; details: M14, 48 h; in short: as §2
TK-10 = test: Cytotoxicity against human TK10 cells assessed as cell growth at 100 uM after 48 hrs by sulforhodamine B assay; details: TK-10, 48 h, read-out: Activity
SK-OV-3 = test: Cytotoxicity against human SKOV3 cells assessed as cell growth at 100 uM after 48 hrs by sulforhodamine B assay; details: SK-OV-3, 48 h, read-out: Activity
PC-3 = test: Cytotoxicity against human PC3 cells assessed as cell growth at 10 uM after 48 hrs by sulforhodamine B assay; details: PC-3, 48 h, read-out: Activity
SF-268 = test: Cytotoxicity against human SF268 cells assessed as cell growth at 1 uM after 48 hrs by sulforhodamine B assay; details: SF-268, 48 h, read-out: Activity
LOX IMVI = test: Cytotoxicity against human LOXIMVI cells assessed as cell growth at 0.1 uM after 48 hrs by sulforhodamine B assay; details: read-out: Activity
MDA-MB-435 = test: Cytotoxicity against human MDA-MB-435 cells assessed as cell growth at 100 uM after 48 hrs by sulforhodamine B assay; details: MDA-MB-435, 48 h, read-out: Activity
SK-MEL-28 [6] = test: Cytotoxicity against human SK-MEL-28 cells assessed as cell growth at 100 uM after 48 hrs by sulforhodamine B assay; details: SK-MEL-28, 48 h, read-out: Activity
Malme-3M [7] = test: Cytotoxicity against human MALME-3M cells assessed as cell growth at 0.01 uM after 48 hrs by sulforhodamine B assay; details: read-out: Activity
COLO 205 [8] = test: Cytotoxicity against human COLO205 cells assessed as cell growth at 0.01 uM after 48 hrs by sulforhodamine B assay; details: COLO 205, 48 h, read-out: Activity; in short: as §1
COLO 205 [9] = test: Growth inhibition of human COLO205 cells after 48 hrs by sulforhodamine B assay; details: COLO 205, 48 h; for CC50: read-out: LC50 (the source's name)
In short: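 Cells were in RPMI 1640 with 5% FBS and pre-incubated 24 h. Read-out was TCA fixation, SRB staining and absorbance at 515 nm. GI50 was the concentration where [(Ti−Tz)/(C−Tz)]×100 = 50, taken from log concentration vs % growth curves. It is given as ">" the top concentration when not reached.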

T47D = test: Cytotoxicity against human T47D cells assessed as cell growth at 10 '-5 M after 48 hrs by sulforhodamine B assay; details: read-out: Activity
SNB-19 = test: Cytotoxicity against human SNB19 cells assessed as cell growth at 10 '-5 M after 48 hrs by sulforhodamine B assay; details: SNB-19, 48 h, read-out: Activity
HCC 2998 [10] = test: Cytotoxicity against human HCC2998 cells assessed as cell growth at 100 uM after 48 hrs by sulforhodamine B assay; details: HCC 2998, 48 h, read-out: Activity
In short: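 Five-dose NCI panel run at 0.01, 0.1, 1, 10 and 100 µM. Cells were in RPMI 1640 with 5% FBS and 2 mM L-glutamine, seeded at 5000–40,000 cells/well and pre-incubated 24 h. Drug was diluted from a DMSO stock into medium with 50 µg/ml gentamicin. Exposure was 48 h at 37 °C, 5% CO2. Cells were fixed with cold TCA and stained with 0.4% SRB, read at 515 nm. Percent growth came from time-zero, control and test absorbances.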

OVCAR-4 = test: Cytotoxicity against human OVCAR4 cells assessed as cell growth at 100 uM after 48 hrs by sulforhodamine B assay; details: OVCAR-4, 48 h, read-out: Activity
SK-MEL-28 [11] = test: Cytotoxicity against human SK-MEL-28 cells assessed as cell growth at 10 '-5 M after 48 hrs by sulforhodamine B assay; details: SK-MEL-28, 48 h, read-out: Activity

Compound | growth at 10 µM (ACHN) [%] | growth at 100 µM (SF-295) [%] | growth at 10 µM (OVCAR-5) [%] | growth at 100 µM (RXF 393) [%] | growth at 10 µM (EKVX) [%] | growth at 100 µM (OVCAR-8) [%] | growth at 1 µM (COLO 205 [1]) [%] | growth at 10 µM (M14 [2]) [%] | growth at 0.01 µM (CAKI-1) [%] | TGI (Malme-3M [3]) [µM] | CC50 (Malme-3M [3]) [µM] | GI50 (HCC 2998 [4]) [µM] | TGI (HCC 2998 [4]) [µM] | CC50 (HCC 2998 [4]) [µM] | LC50 (M14 [5]) [µM] | TGI (M14 [5]) [µM] | growth at 100 µM (TK-10) [%] | growth at 100 µM (SK-OV-3) [%] | growth at 10 µM (PC-3) [%] | growth at 1 µM (SF-268) [%] | other results
Cc1ccc2nc(Nc3c(C)cccc3C)sc2c1 | 59 | 14 | 65 | 24 | 54.1 | 45 | 82 | 26.2 | 93 | > 100 | > 100 | > 100 | > 100 | > 100 | > 100 | > 100 | 72 | 54 | 49 | 79 | growth at 0.1 µM (LOX IMVI): 93%; growth at 100 µM (MDA-MB-435): -10%; growth at 100 µM (SK-MEL-28 [6]): 55%; growth at 0.01 µM (Malme-3M [7]): 102%; growth at 0.01 µM (COLO 205 [8]): 107%; TGI (COLO 205 [9]): > 100 µM; CC50 (COLO 205 [9]): > 100 µM; growth at 10 µM (T47D): 45.8%; growth at 10 µM (SNB-19): 59.5%; growth at 100 µM (HCC 2998 [10]): 62%; growth at 100 µM (OVCAR-4): 77%; growth at 10 µM (SK-MEL-28 [11]): 45.5%
Clc1cccc(Cl)c1Nc1nc2cccc(Cl)c2s1 | -99 | -51 | -93 | -40 | -7.99 | -35 | 74 | -61.3 | 92 | 2.4 | 5.6 | 1.34 | 2.78 | 5.74 | 7.44 | 3.29 | -67 | -100 | -68 | 62 | GI50 (Malme-3M [3]): 1.03 µM; GI50 (M14 [5]): 1.46 µM; growth at 0.1 µM (LOX IMVI): 89%; growth at 100 µM (MDA-MB-435): -67%; growth at 100 µM (SK-MEL-28 [6]): -69%; growth at 0.01 µM (Malme-3M [7]): 101%; growth at 0.01 µM (COLO 205 [8]): 105%; GI50 (COLO 205 [9]): 1.4 µM; TGI (COLO 205 [9]): 2.81 µM; CC50 (COLO 205 [9]): 5.67 µM; growth at 10 µM (T47D): -4.9%; growth at 10 µM (SNB-19): 13.8%; growth at 100 µM (HCC 2998 [10]): -64%; growth at 100 µM (OVCAR-4): -87%; growth at 10 µM (SK-MEL-28 [11]): -48.1%
